Screens: PubChem BioAssay, several laboratories
UCH37 DUB inh: inhibitors of human UCH37 deubiquitinase, primary screen, biochemical, Ub-AMC cleavage, fluorescence; purified proteasome/UCH37; 0.33% of 330,000 active; inhibition, % (test concentration not listed); AID 588478, 2011; Ubiquitin carboxyl-terminal hydrolase isozyme L5 (Homo sapiens), Q9Y5K5;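 active means mean inhibition over replicate wells above about 20%, limit read from the data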;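 further: 0% = compound-free wells with enzyme and 100% = wells lacking proteasome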
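Material: Human UCH37 enzyme supplied as purified proteasome complex | Schedule: 30 min compound-proteasome preincubation then 25 min substrate reaction, room temperature | Detection: AMC fluorescence from Ub-AMC cleavage, excitation 355 nm, emission 460 nm | Benchmarks: Wells without proteasome as full block, compound-free enzyme plus substrate as uninhibited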
PLCb3 inh: human PLC-beta3 inhibitors, primary screen, biochemical, fluorescence | 1-phosphatidylinositol 4,5-bisphosphate phosphodiesterase beta-3 (Homo sapiens), Q01970 | Purified PLC-beta3, fluorogenic substrate | inhibition, % at 12.2 µM | 0.18% of 370,000 active | AID 720704, 2013;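 further: 0% = median of compound wells on plate and 100% = full blocker control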
Rpn11 inh: Rpn11 (PSMD14) deubiquitinase inhibitors, primary screen, biochemical, fluorescence polarization, uHTS; 26S proteasome non-ATPase regulatory subunit 14 (Homo sapiens), O00487; human 26S proteasome, Ub4-pepOG fluorescence polarization; 20S core pre-blocked with epoxomicin; inhibition, % at 20 µM; 0.59% of 360,000 active;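 active means inhibition at 20 µM, scaled to each plate's controls, above about 33%, limit read from the data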
PLCg1 inh: PLC-gamma1 enzyme inhibitors, primary screen, biochemical, fluorescence, purified enzyme; 1-phosphatidylinositol 4,5-bisphosphate phosphodiesterase gamma-1 (Homo sapiens), P19174; fluorogenic substrate; inhibition, % at 12.2 µM; 0.84% of 370,000 active; in the data active means inhibition above about 9.5%
PLCgamma1 ctr: PLC-gamma1 enzyme inhibitors, counter-screen for PLC-beta3 inhibitor project, biochemical, fluorescence. shares compounds with PLCg1 inh. purified PLC-gamma1, fluorogenic substrate. inhibition, % at 12.3 µM. 3.1% of 3,300 active; in the data active means inhibition above about 9.5%
PLCb3 confirm: PLC-beta3 inhibitor confirmation, biochemical, fluorescence, purified enzyme; 1% of 3,300 active; inhibition, % at 12.3 µM; fluorogenic substrate fluorescence; AID 743261, 2014; shares compounds with PLCg1 inh
An asterisk follows results filed as active. Most compounds without a hit are left out; they make up all but 1.7% or so of the library. Unless noted, no stated cut-off is given here; in the data, active means inhibition above about 11%; inactive means the rest.

Screening COc1ccc(C=NS(=O)(=O)CCc2ccccc2)c(OC)c1 returned UCH37 DUB inh 2.
Cc1occc1-c1nnc(SCC(=O)Nc2ccccc2)n1C was read as UCH37 DUB inh -1, PLCb3 inh 15*, Rpn11 inh -2, PLCg1 inh 5, PLCgamma1 ctr -5 and PLCb3 confirm -1.
Screening CC(=O)n1cc(C=NNC(=O)c2ccc([N+](=O)[O-])cc2)c2ccccc21 returned UCH37 DUB inh 8.
`O=C(CSc1nnc(Cc2ccccc2)n1-c1cccc(Cl)c1)N1CCOCC1` gave UCH37 DUB inh 2, PLCb3 inh 0, Rpn11 inh -5 and PLCg1 inh 6.
Screening CCOc1ccc2nc(SCC(=O)NC(=O)NCc3ccco3)sc2c1 returned UCH37 DUB inh 3, PLCb3 inh -7, Rpn11 inh 7 and PLCg1 inh 1.
Screening O=C(CN1CCC(n2nnc3cc(C(F)(F)F)ccc32)CC1)N1CCc2ccccc21 returned UCH37 DUB inh 4, PLCb3 inh 7, Rpn11 inh -6, PLCg1 inh 13*, PLCgamma1 ctr -6 and PLCb3 confirm -2.
COc1ccc(C2NC(=O)NC(C)=C2C(=O)OCC2CCCCC2)cc1OC (stereo not drawn) was read as UCH37 DUB inh 3, PLCb3 inh -1, Rpn11 inh -2, PLCg1 inh 11*, PLCgamma1 ctr -4 and PLCb3 confirm -1.
`CCCCOC(=O)CSc1nc2c(c(=O)[nH]c(=O)n2C)n1C/C=C(\C)Cl` gave UCH37 DUB inh 8, PLCb3 inh 6, Rpn11 inh 6, PLCg1 inh 13*, PLCgamma1 ctr 2 and PLCb3 confirm 3.
Screening NC1=C(Br)C(=O)c2ncccc2C1=O returned PLCb3 inh 6, Rpn11 inh 5, PLCg1 inh 9.5*, PLCgamma1 ctr 6 and PLCb3 confirm 5.
COc1c(Cl)cc(Br)c(OC)c1C(=O)NC(=O)Nc1nc(C)cc(C)n1 was read as UCH37 DUB inh 6, PLCb3 inh 1, Rpn11 inh 5, PLCg1 inh 11*, PLCgamma1 ctr -2 and PLCb3 confirm -1.
`Cc1cc(NC(=O)C2C3C(=O)N(Cc4ccc(Cl)cc4)C(C(=O)NCc4ccccc4)C34C=CC2(C)O4)no1` (stereo not drawn) gave UCH37 DUB inh 0, PLCb3 inh 13*, Rpn11 inh -1, PLCg1 inh 10*, PLCgamma1 ctr -4 and PLCb3 confirm -2.
For COC(=O)C/C=C/[C@@H](C)[C@@H](C=NO[C@@H](C)c1cn([C@H](CO)Cc2ccccc2)nn1)NS(=O)(=O)c1ccc(C)cc1 the results were UCH37 DUB inh 3.
CC1CCN(C2(O)C(=O)Nc3ccc(Cl)cc32)CC1 (stereo not drawn) was read as UCH37 DUB inh 1, PLCb3 inh -4, Rpn11 inh -2 and PLCg1 inh 0.
CCOc1cc(C=NNC(=O)C2CCCC2)ccc1O was read as UCH37 DUB inh -1.
`Cc1ccccc1C(=O)NC(C)c1ccc2c(c1)CCCC2` (stereo not drawn) gave UCH37 DUB inh 0, PLCb3 inh 13*, Rpn11 inh 2, PLCg1 inh 10*, PLCgamma1 ctr 2 and PLCb3 confirm 7.
Screening C[N+](C)(C)CC/C=C1/c2ccccc2CSc2ccccc21 returned UCH37 DUB inh 1, PLCb3 inh -1, Rpn11 inh -17 and PLCg1 inh 6.
For Cc1cccc(-c2nn(-c3ccccc3)cc2C(=O)Nc2cccc(S(=O)(=O)NC3=NCCC3)c2)c1 the results were UCH37 DUB inh 0, PLCb3 inh 2, Rpn11 inh -12, PLCg1 inh 11*, PLCgamma1 ctr -6 and PLCb3 confirm -3.
For Cc1ccc(S(=O)(=O)NN=Cc2cc(Br)c(C)o2)cc1 the results were UCH37 DUB inh 5.
Screening COc1cc(/C=C2/SC(N)=NC2=O)ccc1Oc1ccc([N+](=O)[O-])cc1[N+](=O)[O-] returned UCH37 DUB inh 5, PLCb3 inh 0, Rpn11 inh -4 and PLCg1 inh -1.
Screening CC(=NNC(=O)c1cccs1)c1ccc2c(c1)OCO2 returned UCH37 DUB inh -13.
